Measured values from article PMC4210126 (ACS Chemical Neuroscience, 2014).

Legend:
human HAB TSPO = human HAB TSPO (Homo sapiens, UniProt P30536); assay type: binding; conditions: pKi – logD for human cerebellum HAB
Measurement of LogD = assay type: physicochemical; conditions: n-octanol/sodium phosphate buffer, pH 7.4
Procedure, shortened: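 Partition of each carbon-11-labelled test compound between n-octanol and sodium phosphate buffer (pH 7.4), run at room temperature. Radioactivity distribution between the phases gives logD.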

Chain of human HAB TSPO (P30536 whole entry): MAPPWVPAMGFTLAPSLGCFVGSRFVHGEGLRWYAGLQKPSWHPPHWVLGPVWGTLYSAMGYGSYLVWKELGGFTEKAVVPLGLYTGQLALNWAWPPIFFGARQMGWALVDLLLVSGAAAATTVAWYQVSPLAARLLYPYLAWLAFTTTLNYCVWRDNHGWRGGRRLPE

CCC(C)N(C)C(=O)c1cc2ccccc2c(-c2ccccc2Cl)n1 (centres unmarked) [Ligand 1]
LipE (human HAB TSPO): 4.37 | logD (Measurement of LogD): 3.97 ± 0.18
